Data taken from ChEMBL document CHEMBL3351385, “Synthesis and preliminary mechanistic evaluation of 5-(p-tolyl)-1-(quinolin-2-yl)pyrazole-3-carboxylic acid amides with potent antiproliferative activity on human cancer cell lines” (Eur J Med Chem, 2014).
Activity calls are given as the source filed them. No cut-off for these calls is given here.

Columns and labels:
[1] = test system: Huh-7; assay: Induction of cell death in human HuH7 cells assessed as nuclear condensation at cytotoxic IC50 level after 72 hrs by Hoechst 33258 staining based […]; type: functional
In short: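 Cells were washed in cold PBS, fixed 10 min in cold methanol and stained with Hoechst 33258 at 3 µg/mL for 5 min in the dark. Nuclear condensation and fragmentation were examined by fluorescence microscopy at 40×.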

[2] = Induction of cell cycle arrest in human HuH7 cells assessed as accumulation at G0/G1 phase at cytotoxic IC50 level after 48 hrs by propidium iodide staining based FACS method; type: functional, Huh-7
In short: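 Huh7 cells were seeded at 150,000–300,000 per 100-mm dish and left 24 h. […] Cells were stained with a propidium iodide-containing cell cycle reagent, and subG1, G0/G1, S and G2/M fractions were scored by flow cytometry.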

[3] = target: Dual specificity mitogen-activated protein kinase kinase 2 (Homo sapiens) (UniProt P36507); assay: Inhibition of MKK2 (unknown origin) assessed as remaining enzyme activity at 10 uM by radioactive [33P]-ATP filter binding assay
[4] = target: Mitogen-activated protein kinase 1 (Homo sapiens) (UniProt P28482); assay: Inhibition of ERK2 (unknown origin) assessed as remaining enzyme activity at 10 uM by radioactive [33P]-ATP filter binding assay
In short: (§1)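 A single 10 µM concentration was tested across a 140-kinase panel. Activity was measured by a radioactive 33P-ATP filter-binding assay run at the International Center for Kinase Profiling, University of Dundee.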

[5] = target: Mitogen-activated protein kinase 9 (Homo sapiens) (UniProt P45984); assay: Inhibition of JNK2 (unknown origin) assessed as remaining enzyme activity at 10 uM by radioactive [33P]-ATP filter binding assay
[6] = target: Mitogen-activated protein kinase 10 (Homo sapiens) (UniProt P53779); assay: Inhibition of JNK3 (unknown origin) assessed as remaining enzyme activity at 10 uM by radioactive [33P]-ATP filter binding assay
[7] = target: Mitogen-activated protein kinase 13 (Homo sapiens) (UniProt O15264); assay: Inhibition of p38delta (unknown origin) assessed as remaining enzyme activity at 10 uM by radioactive [33P]-ATP filter binding assay
[8] = target: Ribosomal protein S6 kinase alpha-1 (Homo sapiens) (UniProt Q15418); assay: Inhibition of RSK1 (unknown origin) assessed as remaining enzyme activity at 10 uM by radioactive [33P]-ATP filter binding assay
[9] = target: Ribosomal protein S6 kinase alpha-3 (Homo sapiens) (UniProt P51812); assay: Inhibition of RSK2 (unknown origin) assessed as remaining enzyme activity at 10 uM by radioactive [33P]-ATP filter binding assay
[10] = target: Serine/threonine-protein kinase N2 (Homo sapiens) (UniProt Q16513); assay: Inhibition of PRK2 (unknown origin) assessed as remaining enzyme activity at 10 uM by radioactive [33P]-ATP filter binding assay
[11] = target: MAP kinase-interacting serine/threonine-protein kinase 1 (Homo sapiens) (UniProt Q9BUB5); assay: Inhibition of MNK1 (unknown origin) assessed as remaining enzyme activity at 10 uM by radioactive [33P]-ATP filter binding assay
[12] = target: MAP kinase-interacting serine/threonine-protein kinase 2 (Homo sapiens) (UniProt Q9HBH9); assay: Inhibition of MNK2 (unknown origin) assessed as remaining enzyme activity at 10 uM by radioactive [33P]-ATP filter binding assay
[13] = target: MAP kinase-activated protein kinase 5 (Homo sapiens) (UniProt Q8IW41); assay: Inhibition of PRAK (unknown origin) assessed as remaining enzyme activity at 10 uM by radioactive [33P]-ATP filter binding assay
[14] = target: Calcium/calmodulin-dependent protein kinase kinase 2 (Homo sapiens) (UniProt Q96RR4); assay: Inhibition of CAMKKB (unknown origin) assessed as remaining enzyme activity at 10 uM by radioactive [33P]-ATP filter binding assay; in short: as §1
[15] = target: Serine/threonine-protein kinase Chk1 (Homo sapiens) (UniProt O14757); assay: Inhibition of CHK1 (unknown origin) assessed as remaining enzyme activity at 10 uM by radioactive [33P]-ATP filter binding assay; in short: as §1
[16] = target: Glycogen synthase kinase-3 beta (Homo sapiens) (UniProt P49841); assay: Inhibition of GSK3beta (unknown origin) assessed as remaining enzyme activity at 10 uM by radioactive [33P]-ATP filter binding assay
[17] = target: Serine/threonine-protein kinase tousled-like 1 (Homo sapiens) (UniProt Q9UKI8); assay: Inhibition of TLK1 (unknown origin) assessed as remaining enzyme activity at 10 uM by radioactive [33P]-ATP filter binding assay
[18] = target: Serine/threonine-protein kinase MARK1 (Homo sapiens) (UniProt Q9P0L2); assay: Inhibition of MARK1 (unknown origin) assessed as remaining enzyme activity at 10 uM by radioactive [33P]-ATP filter binding assay
[19] = target: MAP/microtubule affinity-regulating kinase 3 (Homo sapiens) (UniProt P27448); assay: Inhibition of MARK3 (unknown origin) assessed as remaining enzyme activity at 10 uM by radioactive [33P]-ATP filter binding assay
[20] = target: High affinity nerve growth factor receptor (Homo sapiens) (UniProt P04629); assay: Inhibition of TrkA (unknown origin) assessed as remaining enzyme activity at 10 uM by radioactive [33P]-ATP filter binding assay
[21] = target: Discoidin domain-containing receptor 2 (Homo sapiens) (UniProt Q16832); assay: Inhibition of DDR2 (unknown origin) assessed as remaining enzyme activity at 10 uM by radioactive [33P]-ATP filter binding assay; in short: as §1
[22] = target: Serine/threonine-protein kinase BRSK2 (Homo sapiens) (UniProt Q8IWQ3); assay: Inhibition of BRSK2 (unknown origin) assessed as remaining enzyme activity at 10 uM by radioactive [33P]-ATP filter binding assay; in short: as §1
[23] = target: Tau-tubulin kinase 1 (Homo sapiens) (UniProt Q5TCY1); assay: Inhibition of TTBK1 (unknown origin) assessed as remaining enzyme activity at 10 uM by radioactive [33P]-ATP filter binding assay
[24] = target: Dual specificity tyrosine-phosphorylation-regulated kinase 2 (Homo sapiens) (UniProt Q92630); assay: Inhibition of DYRK2 (unknown origin) assessed as remaining enzyme activity at 10 uM by radioactive [33P]-ATP filter binding assay; in short: as §1
[25] = target: Dual specificity tyrosine-phosphorylation-regulated kinase 3 (Homo sapiens) (UniProt O43781); assay: Inhibition of DYRK3 (unknown origin) assessed as remaining enzyme activity at 10 uM by radioactive [33P]-ATP filter binding assay; in short: as §1
[26] = target: Misshapen-like kinase 1 (Homo sapiens) (UniProt Q8N4C8); assay: Inhibition of MINK1 (unknown origin) assessed as remaining enzyme activity at 10 uM by radioactive [33P]-ATP filter binding assay
[27] = target: Mitogen-activated protein kinase kinase kinase 1 (Homo sapiens) (UniProt Q13233); assay: Inhibition of MEKK1 (unknown origin) assessed as remaining enzyme activity at 10 uM by radioactive [33P]-ATP filter binding assay
[28] = target: Mitogen-activated protein kinase kinase kinase 5 (Homo sapiens) (UniProt Q99683); assay: Inhibition of ASK1 (unknown origin) assessed as remaining enzyme activity at 10 uM by radioactive [33P]-ATP filter binding assay; in short: as §1
Sequence of Mitogen-activated protein kinase kinase kinase 5 (Homo sapiens) (Q99683 whole entry): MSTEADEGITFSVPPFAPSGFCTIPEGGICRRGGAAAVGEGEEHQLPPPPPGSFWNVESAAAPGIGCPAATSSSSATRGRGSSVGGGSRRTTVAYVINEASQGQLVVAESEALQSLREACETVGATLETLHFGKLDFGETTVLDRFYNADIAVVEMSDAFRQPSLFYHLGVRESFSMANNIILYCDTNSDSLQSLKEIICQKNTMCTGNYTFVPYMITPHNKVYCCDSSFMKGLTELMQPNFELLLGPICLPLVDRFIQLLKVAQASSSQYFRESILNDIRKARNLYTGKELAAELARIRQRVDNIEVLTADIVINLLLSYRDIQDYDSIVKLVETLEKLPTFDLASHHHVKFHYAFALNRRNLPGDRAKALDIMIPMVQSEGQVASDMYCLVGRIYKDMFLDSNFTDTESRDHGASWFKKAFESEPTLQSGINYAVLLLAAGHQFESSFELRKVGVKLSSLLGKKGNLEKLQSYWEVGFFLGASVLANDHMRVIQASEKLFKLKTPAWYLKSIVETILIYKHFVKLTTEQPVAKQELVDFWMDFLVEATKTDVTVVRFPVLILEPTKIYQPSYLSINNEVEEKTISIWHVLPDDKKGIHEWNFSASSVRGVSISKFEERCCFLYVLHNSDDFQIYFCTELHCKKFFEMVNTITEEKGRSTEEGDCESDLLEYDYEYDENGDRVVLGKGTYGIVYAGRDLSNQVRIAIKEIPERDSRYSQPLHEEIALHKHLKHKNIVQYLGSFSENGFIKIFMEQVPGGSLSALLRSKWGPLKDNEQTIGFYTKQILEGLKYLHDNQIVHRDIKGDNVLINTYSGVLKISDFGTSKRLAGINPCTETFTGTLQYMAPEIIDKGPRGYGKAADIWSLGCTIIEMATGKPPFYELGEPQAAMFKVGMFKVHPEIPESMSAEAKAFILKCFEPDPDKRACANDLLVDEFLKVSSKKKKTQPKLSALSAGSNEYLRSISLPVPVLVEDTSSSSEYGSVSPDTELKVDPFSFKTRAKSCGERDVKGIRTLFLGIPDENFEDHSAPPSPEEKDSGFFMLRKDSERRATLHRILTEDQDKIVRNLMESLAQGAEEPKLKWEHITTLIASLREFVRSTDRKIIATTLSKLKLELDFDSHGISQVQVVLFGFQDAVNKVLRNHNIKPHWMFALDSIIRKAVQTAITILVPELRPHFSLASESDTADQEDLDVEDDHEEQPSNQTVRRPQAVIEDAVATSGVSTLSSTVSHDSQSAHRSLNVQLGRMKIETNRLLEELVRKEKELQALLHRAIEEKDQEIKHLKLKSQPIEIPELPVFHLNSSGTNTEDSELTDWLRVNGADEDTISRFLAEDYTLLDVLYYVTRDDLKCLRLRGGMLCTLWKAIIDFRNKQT

Sequence of Mitogen-activated protein kinase 10 (Homo sapiens) (P53779 whole entry): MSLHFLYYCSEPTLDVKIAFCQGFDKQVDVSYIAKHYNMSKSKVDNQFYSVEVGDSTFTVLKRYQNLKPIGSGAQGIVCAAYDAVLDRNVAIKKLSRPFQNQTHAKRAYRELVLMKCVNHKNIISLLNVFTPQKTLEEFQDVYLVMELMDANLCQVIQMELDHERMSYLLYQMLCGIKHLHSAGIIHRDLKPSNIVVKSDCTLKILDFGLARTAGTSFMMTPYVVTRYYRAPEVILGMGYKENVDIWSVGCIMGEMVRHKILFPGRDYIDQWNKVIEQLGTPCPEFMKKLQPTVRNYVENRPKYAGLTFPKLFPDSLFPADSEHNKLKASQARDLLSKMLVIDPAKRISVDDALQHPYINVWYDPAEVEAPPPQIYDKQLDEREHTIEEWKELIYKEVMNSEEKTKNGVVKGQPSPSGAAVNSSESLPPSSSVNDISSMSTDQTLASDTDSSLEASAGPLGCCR
Sequence of Tau-tubulin kinase 1 (Homo sapiens) (Q5TCY1 whole entry): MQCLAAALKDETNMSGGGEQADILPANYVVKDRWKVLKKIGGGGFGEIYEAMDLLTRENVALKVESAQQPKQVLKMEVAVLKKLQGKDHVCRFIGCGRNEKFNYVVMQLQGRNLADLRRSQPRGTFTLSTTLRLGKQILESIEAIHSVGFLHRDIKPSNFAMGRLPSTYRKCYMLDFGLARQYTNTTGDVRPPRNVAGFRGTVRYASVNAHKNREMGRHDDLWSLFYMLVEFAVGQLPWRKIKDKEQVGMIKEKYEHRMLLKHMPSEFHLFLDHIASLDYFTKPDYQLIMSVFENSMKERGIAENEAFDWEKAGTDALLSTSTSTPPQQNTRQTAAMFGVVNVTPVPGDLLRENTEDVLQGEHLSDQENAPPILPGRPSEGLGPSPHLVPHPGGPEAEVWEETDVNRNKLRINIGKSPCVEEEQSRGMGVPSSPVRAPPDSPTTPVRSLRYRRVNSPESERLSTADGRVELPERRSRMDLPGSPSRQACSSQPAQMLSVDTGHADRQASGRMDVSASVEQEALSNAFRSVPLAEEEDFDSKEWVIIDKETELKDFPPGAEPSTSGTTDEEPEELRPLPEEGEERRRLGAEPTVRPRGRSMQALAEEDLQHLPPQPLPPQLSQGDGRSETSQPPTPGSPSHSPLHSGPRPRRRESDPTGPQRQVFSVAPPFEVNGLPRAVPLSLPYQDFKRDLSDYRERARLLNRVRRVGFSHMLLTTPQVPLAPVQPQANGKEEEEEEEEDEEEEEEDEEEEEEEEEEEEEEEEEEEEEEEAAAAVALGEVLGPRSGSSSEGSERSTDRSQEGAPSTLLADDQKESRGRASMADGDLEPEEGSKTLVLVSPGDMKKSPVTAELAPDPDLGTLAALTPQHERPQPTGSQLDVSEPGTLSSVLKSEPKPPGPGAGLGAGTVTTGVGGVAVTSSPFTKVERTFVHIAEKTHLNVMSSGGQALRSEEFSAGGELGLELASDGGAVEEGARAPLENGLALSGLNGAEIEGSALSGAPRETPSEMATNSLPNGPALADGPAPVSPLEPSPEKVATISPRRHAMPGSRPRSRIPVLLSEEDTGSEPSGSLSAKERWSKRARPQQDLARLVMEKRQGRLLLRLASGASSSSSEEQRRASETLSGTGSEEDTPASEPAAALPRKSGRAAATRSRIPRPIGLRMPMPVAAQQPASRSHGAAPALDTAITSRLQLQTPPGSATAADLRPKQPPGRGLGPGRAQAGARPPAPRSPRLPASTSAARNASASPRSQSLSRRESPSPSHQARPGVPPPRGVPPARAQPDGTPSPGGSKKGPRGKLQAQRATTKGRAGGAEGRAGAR
Sequence of MAP kinase-interacting serine/threonine-protein kinase 1 (Homo sapiens) (Q9BUB5 whole entry, looked up): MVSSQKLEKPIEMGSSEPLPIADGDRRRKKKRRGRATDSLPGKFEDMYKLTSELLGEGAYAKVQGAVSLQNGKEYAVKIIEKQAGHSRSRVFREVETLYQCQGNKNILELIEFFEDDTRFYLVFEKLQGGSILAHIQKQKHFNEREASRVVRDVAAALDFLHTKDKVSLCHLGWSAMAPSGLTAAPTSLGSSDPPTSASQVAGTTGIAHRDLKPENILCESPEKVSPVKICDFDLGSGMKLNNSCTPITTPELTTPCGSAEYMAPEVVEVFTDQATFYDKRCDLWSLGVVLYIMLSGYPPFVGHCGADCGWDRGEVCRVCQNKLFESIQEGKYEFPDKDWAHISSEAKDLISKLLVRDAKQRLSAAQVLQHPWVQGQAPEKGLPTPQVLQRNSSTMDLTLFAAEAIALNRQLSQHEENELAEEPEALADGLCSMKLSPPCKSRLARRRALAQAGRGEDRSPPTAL
Sequence of Mitogen-activated protein kinase 13 (Homo sapiens) (O15264 whole entry): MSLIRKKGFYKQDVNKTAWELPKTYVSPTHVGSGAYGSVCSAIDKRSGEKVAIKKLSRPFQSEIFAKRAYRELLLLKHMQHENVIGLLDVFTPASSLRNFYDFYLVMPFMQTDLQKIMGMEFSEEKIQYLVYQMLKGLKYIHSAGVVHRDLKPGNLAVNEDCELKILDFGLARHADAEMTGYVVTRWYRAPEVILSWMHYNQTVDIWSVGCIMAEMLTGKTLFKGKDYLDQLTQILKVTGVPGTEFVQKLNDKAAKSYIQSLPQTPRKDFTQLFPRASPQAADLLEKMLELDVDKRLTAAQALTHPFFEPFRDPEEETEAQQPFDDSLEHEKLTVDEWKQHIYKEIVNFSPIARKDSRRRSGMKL
Sequence of Dual specificity tyrosine-phosphorylation-regulated kinase 3 (Homo sapiens) (O43781 whole entry): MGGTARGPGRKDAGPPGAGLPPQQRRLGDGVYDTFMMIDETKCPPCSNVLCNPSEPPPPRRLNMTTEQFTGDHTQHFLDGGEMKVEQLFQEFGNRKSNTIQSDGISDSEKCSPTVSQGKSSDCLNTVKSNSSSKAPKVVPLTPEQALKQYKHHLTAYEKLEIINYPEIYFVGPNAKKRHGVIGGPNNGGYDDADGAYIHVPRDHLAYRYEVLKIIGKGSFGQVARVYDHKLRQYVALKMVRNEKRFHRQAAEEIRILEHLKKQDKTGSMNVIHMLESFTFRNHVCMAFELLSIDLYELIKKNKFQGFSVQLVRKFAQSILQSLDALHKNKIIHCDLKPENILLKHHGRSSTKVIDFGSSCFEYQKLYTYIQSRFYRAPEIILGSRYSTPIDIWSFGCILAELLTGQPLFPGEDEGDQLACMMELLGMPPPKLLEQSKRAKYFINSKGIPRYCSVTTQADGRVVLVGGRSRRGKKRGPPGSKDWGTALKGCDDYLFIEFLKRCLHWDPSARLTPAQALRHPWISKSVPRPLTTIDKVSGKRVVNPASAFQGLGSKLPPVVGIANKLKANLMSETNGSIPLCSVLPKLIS
Sequence of MAP kinase-activated protein kinase 5 (Homo sapiens) (Q8IW41 whole entry): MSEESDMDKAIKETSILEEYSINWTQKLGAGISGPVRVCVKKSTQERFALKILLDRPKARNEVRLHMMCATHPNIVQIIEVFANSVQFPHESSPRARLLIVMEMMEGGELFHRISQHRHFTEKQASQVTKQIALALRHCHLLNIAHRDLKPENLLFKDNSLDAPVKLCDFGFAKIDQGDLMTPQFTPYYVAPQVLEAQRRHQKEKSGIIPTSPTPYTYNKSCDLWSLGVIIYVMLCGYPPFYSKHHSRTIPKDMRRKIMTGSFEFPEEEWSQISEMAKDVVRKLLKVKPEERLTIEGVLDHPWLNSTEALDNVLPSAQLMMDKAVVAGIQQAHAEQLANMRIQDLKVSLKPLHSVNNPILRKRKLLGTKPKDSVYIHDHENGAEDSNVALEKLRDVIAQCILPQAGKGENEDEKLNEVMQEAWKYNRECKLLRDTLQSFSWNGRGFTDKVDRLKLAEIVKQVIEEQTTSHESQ

For `Cc1ccc(-c2cc(C(=O)Nc3ccnc(Cl)c3)nn2-c2ccc3ccccc3n2)cc1`, the Activity [1] was “Active”, the Activity [2] was 40.1% and the Activity [3] was 94%. For the same compound, the Activity [4] was 115%, the Activity [5] was 100% and the Activity [6] was 95%. It also gave an Activity [7] of 87%, an Activity [8] of 108% and an Activity [9] of 86%. For the same compound, the Activity [10] was 98%, the Activity [11] was 104% and the Activity [12] was 109%. It also gave an Activity [13] of 88%, an Activity [14] of 85% and an Activity [15] of 85%. The Activity [16] was 103%, the Activity [17] was 114% and the Activity [18] was 99%. The Activity [19] was 103%, the Activity [20] was 96% and the Activity [21] was 113%. For the same compound, the Activity [22] was 102%, the Activity [23] was 104% and the Activity [24] was 96%. It also gave an Activity [25] of 86%, an Activity [26] of 114% and an Activity [27] of 113%. It also gave an Activity [28] of 97%.
